Rpn11 block: inhibitors of human proteasome Rpn11. inhibition, % at 20 µM. actives 0.59% (n = 360,000). human 26S proteasome, Ub4-pepOG fluorescence polarization; 20S core pre-blocked with epoxomicin. O00487. AID 588493;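 active = inhibition at 20 µM, scaled to each plate's controls, above about 33%, limit read from the data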
CSN inh: CSN deneddylation inhibition | Purified CSN, SCF-Nedd8-OG deneddylation, fluorescence polarization | actives 0.38% (n = 360,000) | inhibition, % at 12.5 µM;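 active = pattern-corrected inhibition above about 35%, with an unprinted fluorescence ratio check between 0.5 and 1.5, limit read from the data, passing the limit was not always enough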;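 note: 0% = enzyme with substrate and 100% = substrate without enzyme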
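Assay system: HEK293T-derived human Csn5 enzyme; quantity: 0.24 nM enzyme; medium: Tris/NaCl/DTT buffer, pH 7.5; also added: substrate SCFSkp2-Nedd8OG, 10 nM; doses: 12.5 µM compound; schedule: 90 min reaction at room temperature; signal: FP; read-out: % inhibition of substrate cleavage by Csn5; benchmarks: substrate-only high control, full reaction low control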
Neddylation inh: inhibitors of human cullin neddylation. actives 0.58% (n = 360,000). P61081+Q13564. TR-FRET cullin neddylation, biochemical. inhibition, % at 25 µM; in the data active = inhibition above about 36%
TPT1 inh: blocks Candida albicans tRNA 2'-phosphotransferase | recombinant caTPT1, FP RNA substrate dephosphorylation | inhibition, % at 5 µM | actives 0.81% (n = 300,000);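 active = inhibition above the mean of all tested compounds plus 3 SD, set per screening campaign, cut at about 24% in these data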;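 note: plate controls were DMSO alone for no effect and ferristatin control at 100 nM for full effect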
HNF4A DNA FP: change in binding of human HNF4 alpha to DNA. HNF4a-FITC DNA binding, fluorescence polarization, 1 h. P41235. actives 0.3% (n = 360,000). activity change, % at 10 µM; in the data active = activity change above about 30%, passing the limit was not always enough
Target sequence (P41235 whole entry, looked up): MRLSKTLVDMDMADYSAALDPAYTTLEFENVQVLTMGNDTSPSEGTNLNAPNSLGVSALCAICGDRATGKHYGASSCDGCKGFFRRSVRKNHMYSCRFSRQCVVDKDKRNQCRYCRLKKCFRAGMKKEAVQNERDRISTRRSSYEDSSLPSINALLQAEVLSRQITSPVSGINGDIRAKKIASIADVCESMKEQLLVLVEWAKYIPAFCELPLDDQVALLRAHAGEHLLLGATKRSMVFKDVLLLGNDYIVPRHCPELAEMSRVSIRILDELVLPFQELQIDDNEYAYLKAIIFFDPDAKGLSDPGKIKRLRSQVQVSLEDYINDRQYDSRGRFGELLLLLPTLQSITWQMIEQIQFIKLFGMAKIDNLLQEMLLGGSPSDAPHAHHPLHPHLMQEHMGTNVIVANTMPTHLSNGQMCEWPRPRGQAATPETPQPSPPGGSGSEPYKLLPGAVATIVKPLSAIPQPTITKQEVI
Rin1 Abl inh: blocks binding of human Rin1 to Abl. P00519+Q13671. TR-FRET Rin1/Abl binding, biochemical. inhibition, % at 7.35 µM. actives 0.4% (n = 360,000). AID 588664; in the data active = inhibition above about 5%, passing the limit was not always enough
TPT1 inh confirm: confirmation of Candida albicans TPT1 inhibitors | AID 2149 | recombinant caTPT1, fluorescence polarization, RNase T1 coupled | actives 74% (n = 2,400) | shares compounds with TPT1 inh | inhibition, % at 5 µM;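 active = inhibition above the primary screen limit, the mean inhibition of all tested compounds plus 3 SD, cut at about 25% in these data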
RNase T1 counter: counter-screen for TPT1 inhibitors: inhibitors of Aspergillus oryzae RNase T1; shares compounds with TPT1 inh; RNase T1 cleavage, fluorescence polarization, 1536-well; inhibition, % at 5 µM; actives 83% (n = 2,400);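 active = inhibition above the solvent-only control well mean plus 3 SD, limit set per screening run, cut at about 23% in these data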;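 note: plate controls were DMSO wells with enzyme for no effect and wells without RNase T1 for full effect; inhibitors block cleavage so intact labeled substrate keeps polarization high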
Target sequence (P00651 whole entry, looked up): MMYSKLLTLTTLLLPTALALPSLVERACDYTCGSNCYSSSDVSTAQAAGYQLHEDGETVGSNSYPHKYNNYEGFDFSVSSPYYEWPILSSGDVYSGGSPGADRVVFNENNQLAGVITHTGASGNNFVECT
* hit, by the source's call; i = inactive; x = no result shown; + = active, no number. Compounds with a hit are over-represented: about 2.4% of the library has one in this group of screens.

SMILES | Rpn11 block | CSN inh | Neddylation inh | TPT1 inh | HNF4A DNA FP | Rin1 Abl inh | TPT1 inh confirm | RNase T1 counter
CCNC(=O)C1(C)CCCN(C(=O)CCc2cccs2)C1 (configuration not stated) | 0 | 2 | 6 | x | -1 | -2 | x | x
O=C(COc1ccc2ccccc2c1)Nc1nccs1 | -6 | -2 | -9 | 28* | 5 | 0 | 4 | 10
Cc1cc2c3c([nH]c2cc1S(=O)(=O)NCc1ccc(CN2CCCCCC2)o1)CCCC3=O | 4 | 2 | -6 | -1 | 4 | 3 | x | x
COC(=O)c1cc(NC(=O)CN2C(=O)C(=O)N(C3CCCC3)C2=O)cc(C(=O)OC)c1 | 6 | 5 | -10 | x | 4 | 1 | x | x
CC(C)Cc1nc(N2CCN(C(=O)c3ccco3)CC2)c(C#N)c2c1CCCC2 | 4 | -1 | 24 | -2 | 4 | -1 | x | x
CC(=O)C1=NOC(CNc2ncc(C(F)(F)F)cc2Cl)C1 (configuration not stated) | 4 | -7 | -9 | 143* | 4 | -1 | 11 | 11
N#C/C(=C\c1ccc(N2CCOCC2)o1)C(=O)Nc1ccc(O)cc1 | x | 182 | i | + | 217 | -24 | 194* | 176*
Cc1sc2nc(CSC(C)C(=O)Nc3ccccn3)[nH]c(=O)c2c1C (configuration not stated) | 19 | 10 | 0 | x | 20 | 1 | x | x
N#Cc1ccc(-c2ccco2)nc1SCC(=O)c1ccc(Cl)cc1 | 48* | 24 | -256 | 99* | 16 | -3 | 62* | 67*
CC[C@@H]1C(c2ccc(F)cc2)=NN(c2ccccc2)[C@H]1C(=O)N1CCOC1=O | 15 | 5 | -123 | x | 1 | -1 | x | x
CC1CCN(CCCNC(=O)Cn2ncc3c([nH]c4ccccc43)c2=O)CC1 | 7 | 6 | 21 | -2 | 0 | 2 | x | x
O=C(COC(=O)c1ccc(S(=O)(=O)N2CCCCC2)cc1)NCc1ccccc1 | -2 | 8 | -8 | x | -1 | 1 | x | x
COc1ccc(S(=O)(=O)CC(=O)c2cc3cc(Br)ccc3oc2=O)cc1 | 32 | 12 | -4 | 8 | -2 | -2 | x | x
CCOCCCNCC(=O)Nc1ccc(S(=O)(=O)NC(C)CC)cc1 (configuration not stated) | -2 | 1 | -7 | 118* | 3 | 0 | 10 | 12
Cc1nccn1CC(=O)N/N=C/c1cccs1 | -14 | 0 | -5 | -3 | 1 | -3 | x | x
Cc1ccc2c(c1)N/C(=C(\C=C(/Cl)[N+](=O)[O-])[N+](=O)[O-])N2 | x | x | x | 25* | x | x | 23 | 33*
N#C/C(=C\N1CCN(Cc2ccc3c(c2)OCO3)CC1)c1nc2ccccc2s1 | x | 18 | -7 | 52* | 30* | 3 | 58* | 66*
Cc1ccc(-c2csc(NC(=O)N3CCOCC3)n2)cc1 | 3 | -9 | -1 | -5 | 1 | 3 | x | x
COc1ccc(Cc2nc3ccccc3n2CC(=O)N/N=C/c2ccc(O)cc2)cc1OC | -3 | 1 | -3 | -3 | 1 | 0 | x | x
CC(=O)C1=C(C)NC(SCC(=O)c2ccc(-c3ccccc3)cc2)=C(C#N)C1c1cccnc1 (configuration not stated) | x | x | x | 30* | x | x | 39* | 50*
CCOC(=O)c1c(/N=C/C2C(=O)CCCC2=O)sc2c1CCCC2 | 0 | -2 | -3 | -8 | 7 | 2 | x | x
O=C(/C=C/c1cn(CC(O)CN2CCCCCC2)c2ccccc12)c1cccs1 (configuration not stated) | x | 34 | 11 | 57* | 23 | -25 | 68* | 76*
CCN(CC)c1ccc2cc(C(C)=O)c(=O)oc2c1 | x | 97 | 20 | 131* | x | -43 | 109* | 109*
COC(=O)c1ccc(-c2nc(O)c3cnccn23)cc1 | -3 | 6 | -26 | -1 | 2 | -8 | x | x
CCOC(=O)c1c(Nc2ccc(Cl)cc2)sc(/C=C2\C=Nc3ccccc32)c1O | x | 18 | 7 | 36* | 45* | 0 | 46* | 54*
SMILES | Rpn11 block | CSN inh | Neddylation inh | TPT1 inh | HNF4A DNA FP | Rin1 Abl inh | TPT1 inh confirm | RNase T1 counter
CCCC(C(=O)O)N1C(=O)/C(=C/c2cccn2C)SC1=S (configuration not stated) | x | 89* | -46 | 107* | 115 | 0 | 121* | 127*
O=C(NCCCN1CCCC1)c1ccc2c(c1)N(Cc1cccc(Cl)c1)C(=O)c1ccccc1S2(=O)=O | 4 | -2 | -10 | x | 2 | 1 | x | x
COC(=O)CCN(c1ccccc1)S(=O)(=O)c1cc(-c2cc(C)no2)ccc1OC | -7 | 3 | 3 | -1 | -5 | 3 | x | x
CCOC(=O)C1=C(C)NC(C)=C(C(=O)OC)C1c1cccc(Cl)c1Cl (configuration not stated) | 2 | 0 | x | 0 | x | -2 | x | x
Cn1c(-c2c(N)n(-c3ccccc3)c3nc4ccccc4nc23)nc2ccccc21 | 11 | -11 | x | 40* | 8 | -5 | 43* | 52*
c1ccc(-n2cc(CN3CCCC(CN4CCCC4)C3)c(-c3ccc4c(c3)OCO4)n2)cc1 (configuration not stated) | 2 | 4 | -7 | -3 | 6 | 1 | x | x
COCCN=c1scc(-c2ccc3c(c2)NC(=O)CO3)n1/N=C(\C)c1ccc(O)cc1 | 23 | 13 | 2 | 27* | 4 | -4 | 10 | 18
Cc1ccc(C(=O)OCC(=O)Nc2ccc(N3CCOCC3)cc2)cc1 | 0 | -6 | 4 | x | -1 | -2 | x | x
c1ccc(CN(CCN2CCOCC2)Cc2ccccc2)cc1 | 1 | 5 | 0 | x | -3 | 2 | x | x
N#C/C(=C\c1ccc(O)cc1)C(=O)NCc1ccccc1 | 0 | 3 | -19 | -2 | 0 | -1 | x | x
Cc1nn(C2CCS(=O)(=O)C2)c(C)c1CN(C)C(=O)c1ccc(Cl)cc1 (configuration not stated) | -7 | -1 | -10 | x | 1 | 3 | x | x
Cc1cc(NC(=O)/C(C#N)=C/c2ccc(-c3ccc(SC(F)F)cc3)o2)n(-c2ccccc2)n1 | x | 64* | 30 | 57* | 151 | 2 | 57* | 66*
CCN(CC)c1ccc(C=C(c2nnnn2-c2ccc(C)cc2)c2nnnn2-c2ccc(C)cc2)cc1 | x | 9 | 27 | 77* | 20 | 3 | 73* | 85*
CC(C)C(=O)Nc1nnc(SCC(=O)NCc2cccs2)s1 | 5 | -4 | -3 | 32* | -4 | -2 | 1 | 2
CN1C(=O)/C(=C/c2ccc(O)c([N+](=O)[O-])c2)NC1=S | -2 | -2 | -108 | -1 | -2 | -5 | x | x
CN(C)c1cccc(C(=O)Nc2nnc(Cc3ccccc3)s2)c1 | -3 | -1 | x | -1 | 0 | 1 | x | x
CN1/C(=C/C2CC(=O)NC2=O)C(C)(C)c2ccccc21 (configuration not stated) | 12 | 0 | -17 | -6 | 9 | 4 | x | x

Assay outcomes as filed in PubChem.
